Data from ChEMBL document CHEMBL1123488, “Agents for the treatment of brain edema. 2. [(2,3,9,9a-Tetrahydro-3-oxo-9a-substituted-1H-fluoren-7-yl)oxy]+ ++alkanoi c acids and some of their analogues” (J Med Chem, 1986).
pIC50: −log10 of the molar value.

What was measured:
Cavia porcellus [1] = species: Cavia porcellus; experiment: Compound was tested for inhibition of potassium ion uptake in guinea pig cerebrocortical slices at concentration of (10e-9) M; type: functional
Rattus norvegicus [2] = species: Rattus norvegicus; experiment: Compound was tested for inhibition of HCO3- dependent swelling of rat cerebrocortical slices at concentration of (10e-4) M; type: functional
Method in brief: (§1)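 Cerebrocortical slices were weighed and incubated in Warburg flasks at 22 °C in medium of KCl 27, NaCl 100, glucose 10 and KH2PO4 1.2 mmol/L (27 mM K+ HEPES). HCO3- (5 mM) was added from the side arm for the final 40 min, and the compound was present throughout the 60 min. Swelling = (final − initial wet weight)/initial wet weight × 100. Two-tailed t-test versus 27 K + HCO3-.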

Rattus norvegicus [3] = species: Rattus norvegicus; experiment: Compound was tested for inhibition of potassium ion uptake in rat cerebrocortical slices at concentration of (10e-4) M; type: functional
Felis catus [4] = species: Felis catus; experiment: Compound was tested for inhibition of chloride ion uptake in cat cerebrocortical slices at concentration of (10e-10) M; type: functional
Method in brief: (§2)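 Slices were incubated 60 min at 22 °C in 27 mM K+ medium with 5 mM HCO3- added for the last 40 min, with the compound present throughout. Slices were then filtered off, reweighed and homogenized (10% w/v) in 1 N perchloric acid. The supernatant was assayed for electrolytes, expressed as µmol/g initial wet weight. Two-tailed t-test versus 27 K + HCO3-.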

Felis catus [5] = experiment: In vivo activity in the acceleration-deceleration head injury assay at dose of 2.5 mg/kg; 8-19
Felis catus [6] = species: Felis catus; experiment: Compound was tested for inhibition of sodium ion uptake in cat cerebrocortical slices at concentration of (10e-13) M; type: functional
Rattus norvegicus [7] = species: Rattus norvegicus; experiment: Compound was tested for inhibition of HCO3- dependent swelling of rat cerebrocortical slices at concentration of (10e-3) M; type: functional; method in brief: as §1
Rattus norvegicus [8] = species: Rattus norvegicus; experiment: Compound was tested for inhibition of potassium ion uptake in rat cerebrocortical slices at concentration of (10e-3) M; type: functional
Cavia porcellus [9] = species: Cavia porcellus; experiment: Compound was tested for inhibition of HCO3- dependent swelling of guinea pig cerebrocortical slices at concentration of (10e-12) M; type: functional; method in brief: as §1
Rattus norvegicus [10] = species: Rattus norvegicus; experiment: Compound was tested for inhibition of chloride ion uptake in rat cerebrocortical slices at concentration of (10e-6) M; type: functional; method in brief: as §2
Cavia porcellus [11] = species: Cavia porcellus; experiment: Compound was tested for inhibition of HCO3- dependent swelling of guinea pig cerebrocortical slices at concentration of (10e-6) M; type: functional; method in brief: as §1
Cavia porcellus [12] = species: Cavia porcellus; experiment: Compound was tested for inhibition of HCO3- dependent swelling of guinea pig cerebrocortical slices at concentration of (10e-7) M; type: functional; method in brief: as §1
Felis catus [13] = species: Felis catus; experiment: Compound was tested for inhibition of K+ ion uptake in cat cerebrocortical slices at concentration of (10e-7) M; type: functional; method in brief: as §2
Cavia porcellus [14] = species: Cavia porcellus; experiment: Compound was tested for inhibition of potassium ion uptake in guinea pig cerebrocortical slices at concentration of (10e-6) M; type: functional; method in brief: as §2
Felis catus [15] = species: Felis catus; experiment: Compound was tested for inhibition of chloride ion uptake in cat cerebrocortical slices at concentration of (10e-12) M; type: functional; method in brief: as §2
Felis catus [16] = experiment: In vivo activity in the acceleration-deceleration head injury assay at dose of 5 mg/kg; 7/22
Cavia porcellus [17] = species: Cavia porcellus; experiment: Compound was tested for inhibition of HCO3- dependent swelling of guinea pig cerebrocortical slices at concentration of (10e-8) M; type: functional; method in brief: as §1
Cavia porcellus [18] = species: Cavia porcellus; experiment: Compound was tested for inhibition of chloride ion uptake in guinea pig cerebrocortical slices at concentration of (10e-11) M; type: functional; method in brief: as §2
Cavia porcellus [19] = species: Cavia porcellus; experiment: Compound was tested for inhibition of HCO3- dependent swelling of guinea pig cerebrocortical slices at concentration of (10e-11) M; type: functional; method in brief: as §1
Cavia porcellus [20] = species: Cavia porcellus; experiment: Compound was tested for inhibition of sodium ion uptake in guinea pig cerebrocortical slices at concentration of (10e-10) M; type: functional
Felis catus [21] = species: Felis catus; experiment: Compound was tested for inhibition of K+ ion uptake in cat cerebrocortical slices at concentration of (10e-11) M; type: functional; method in brief: as §2
Felis catus [22] = species: Felis catus; experiment: In vitro concentration required for 50% inhibition of swelling of cat cerebrocortical slices; type: functional; conditions: read-out: I50
Method in brief: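 Cat cortical slices were weighed and incubated 60 min at 22 °C in 27 mM K+ medium, with HCO3- added for the last 40 min and inhibitor present throughout. Swelling = (final − initial wet weight)/initial wet weight × 100. The HCO3−-dependent increment was taken as the target. I50 is the molarity giving 50% inhibition, read from the concentration–response curve.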

Rattus norvegicus [23] = species: Rattus norvegicus; experiment: Compound was tested for inhibition of potassium ion uptake in rat cerebrocortical slices at concentration of (10e-8) M; type: functional
Felis catus [24] = species: Felis catus; experiment: Compound was tested for inhibition of HCO3- dependent swelling of cat cerebrocortical slices at concentration of (10e-12) M; type: functional; method in brief: as §1
Cavia porcellus [25] = species: Cavia porcellus; experiment: Compound was tested for inhibition of sodium ion uptake in guinea pig cerebrocortical slices at concentration of (10e-9) M; type: functional
Cavia porcellus [26] = species: Cavia porcellus; experiment: Compound was tested for inhibition of potassium ion uptake in guinea pig cerebrocortical slices at concentration of (10e-11) M; type: functional; method in brief: as §2
Felis catus [27] = species: Felis catus; experiment: Compound was tested for inhibition of chloride ion uptake in cat cerebrocortical slices at concentration of (10e-7) M; type: functional; method in brief: as §2
Felis catus [28] = species: Felis catus; experiment: Compound was tested for inhibition of sodium ion uptake in cat cerebrocortical slices at concentration of (10e-8) M; type: functional
Felis catus [29] = species: Felis catus; experiment: Compound was tested for inhibition of sodium ion uptake in cat cerebrocortical slices at concentration of (10e-12) M; type: functional
Felis catus [30] = species: Felis catus; experiment: Compound was tested for inhibition of HCO3- dependent swelling of cat cerebrocortical slices at concentration of (10e-13) M; type: functional; method in brief: as §1
Cavia porcellus [31] = species: Cavia porcellus; experiment: Compound was tested for inhibition of sodium ion uptake in guinea pig cerebrocortical slices at concentration of (10e-6) M; type: functional
Rattus norvegicus [32] = species: Rattus norvegicus; experiment: Compound was tested for inhibition of sodium ion uptake in rat cerebrocortical slices at concentration of (10e-3) M; type: functional
Rattus norvegicus [33] = species: Rattus norvegicus; experiment: Compound was tested for inhibition of chloride ion uptake in rat cerebrocortical slices at concentration of (10e-3) M; type: functional; method in brief: as §2
Felis catus [34] = species: Felis catus; experiment: Compound was tested for inhibition of HCO3- dependent swelling of cat cerebrocortical slices at concentration of (10e-9) M; type: functional; method in brief: as §1
Felis catus [35] = species: Felis catus; experiment: Compound was tested for inhibition of sodium ion uptake in cat cerebrocortical slices at concentration of (10e-7) M; type: functional
Cavia porcellus [36] = species: Cavia porcellus; experiment: Compound was tested for inhibition of potassium ion uptake in guinea pig cerebrocortical slices at concentration of (10e-7) M; type: functional; method in brief: as §2
Cavia porcellus [37] = species: Cavia porcellus; experiment: Compound was tested for inhibition of HCO3- dependent swelling of guinea pig cerebrocortical slices at concentration of (10e-9) M; type: functional; method in brief: as §1
Cavia porcellus [38] = species: Cavia porcellus; experiment: Compound was tested for inhibition of chloride ion uptake in guinea pig cerebrocortical slices at concentration of (10e-10) M; type: functional; method in brief: as §2
Rattus norvegicus [39] = species: Rattus norvegicus; experiment: Compound was tested for inhibition of HCO3- dependent swelling of rat cerebrocortical slices at concentration of (10e-6) M; type: functional; method in brief: as §1

**Q.** How did the Activity (Cavia porcellus [1]) turn out when `CCCC12CCC(=O)C=C1c1c(cc(OCC(=O)O)c(Cl)c1Cl)C2` (single isomer, unassigned; (+)) was run?
**A.** The Activity was 95.9.

**Q.** And the Swelling (Rattus norvegicus [2])?
**A.** Its Swelling is 22.8%.

**Q.** What about the Activity (Rattus norvegicus [3]) of the same molecule?
**A.** The Activity was 73.7.

**Q.** And the Activity (Felis catus [4])?
**A.** The Activity was 91.9.

**Q.** What about the Deaths (Felis catus [5]) of the same molecule?
**A.** Its Deaths is 8.

**Q.** And the Activity (Felis catus [6])?
**A.** The Activity was 107.3.

**Q.** What about the Swelling (Rattus norvegicus [7]) of the same molecule?
**A.** The Swelling was 19.1%.

**Q.** And the Activity (Rattus norvegicus [8])?
**A.** The Activity was 60.2.

**Q.** And the Swelling (Cavia porcellus [9])?
**A.** The Swelling was 30.9%.

**Q.** And the Activity (Rattus norvegicus [10])?
**A.** The Activity was 101.5.

**Q.** And the Swelling (Cavia porcellus [11])?
**A.** Its Swelling is 26.8%.

**Q.** What about the Swelling (Cavia porcellus [12]) of the same molecule?
**A.** Its Swelling is 26.4%.

**Q.** And the Activity (Felis catus [13])?
**A.** The Activity was 83.9.

**Q.** What about the Activity (Cavia porcellus [14]) of the same molecule?
**A.** The Activity was 95.

**Q.** What about the Activity (Felis catus [15]) of the same molecule?
**A.** Its Activity is 90.5.

**Q.** And the Deaths (Felis catus [16])?
**A.** Its Deaths is 7.

**Q.** And the Swelling (Cavia porcellus [17])?
**A.** The Swelling was 24.4%.

**Q.** What about the Activity (Cavia porcellus [18]) of the same molecule?
**A.** Its Activity is 94.8.

**Q.** What about the Swelling (Cavia porcellus [19]) of the same molecule?
**A.** The Swelling was 27.6%.

**Q.** What about the Activity (Cavia porcellus [20]) of the same molecule?
**A.** Its Activity is 108.3.

**Q.** And the Activity (Felis catus [21])?
**A.** The Activity was 88.8.

**Q.** And the pIC50 (Felis catus [22])?
**A.** Its pIC50 is 10.70.

**Q.** And the Activity (Rattus norvegicus [23])?
**A.** Its Activity is 75.4.

**Q.** What about the Swelling (Felis catus [24]) of the same molecule?
**A.** Its Swelling is 21.3%.

**Q.** What about the Activity (Cavia porcellus [25]) of the same molecule?
**A.** The Activity was 110.

**Q.** And the Activity (Cavia porcellus [26])?
**A.** Its Activity is 88.9.

**Q.** What about the Activity (Felis catus [27]) of the same molecule?
**A.** Its Activity is 86.9.

**Q.** And the Activity (Felis catus [28])?
**A.** Its Activity is 87.2.

**Q.** And the Activity (Felis catus [29])?
**A.** Its Activity is 96.4.

**Q.** And the Swelling (Felis catus [30])?
**A.** The Swelling was 27.3%.

**Q.** What about the Activity (Cavia porcellus [31]) of the same molecule?
**A.** Its Activity is 115.

**Q.** What about the Activity (Rattus norvegicus [32]) of the same molecule?
**A.** Its Activity is 132.4.

**Q.** And the Activity (Rattus norvegicus [33])?
**A.** Its Activity is 106.3.

**Q.** What about the Swelling (Felis catus [34]) of the same molecule?
**A.** The Swelling was 18.3%.

**Q.** And the Activity (Felis catus [35])?
**A.** The Activity was 86.

**Q.** And the Activity (Cavia porcellus [36])?
**A.** Its Activity is 88.1.

**Q.** What about the Swelling (Cavia porcellus [37]) of the same molecule?
**A.** Its Swelling is 26.2%.

**Q.** What about the Activity (Cavia porcellus [38]) of the same molecule?
**A.** Its Activity is 101.4.

**Q.** What about the Swelling (Rattus norvegicus [39]) of the same molecule?
**A.** The Swelling was 22.7%.
